Values belong to the compound of their own block, whether it stands above or below them.
Key:
[1] = test system: serum IL-1β, IL-6, TNF-α and IFN-γ; assay: LPS challenge mouse acute inflammation model; type: in vivo, C57BL/6 mice; conditions: oral, 3 days, LPS 300 μg/kg IP
Summary of the method: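 Female C57BL/6 mice (6–8 weeks, 18–20 g) were acclimatised for 2 days. LPS 300 μg/kg/day was given IP in 500 μL on days −3, −2 and −1 (n = 8 per LPS group). Test compound (10 or 40 mg/kg/day) was given intragastrically in 500 μL saline 4 h after each LPS dose. Dexamethasone 10 mg/kg/day served as positive control. Saline IP controls had n = 3. Sera were taken 24 h after the last dose for cytokine ELISA.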

[2] = target: Keap1-Nrf2 interaction (Keap1 Kelch domain / FITC-9mer Nrf2 peptide) (Homo sapiens, UniProt Q14145); assay: Fluorescence polarization; type: binding
Keap1-Nrf2 interaction (Keap1 Kelch domain / FITC-9mer Nrf2 peptide), sequence (Q14145 322-609): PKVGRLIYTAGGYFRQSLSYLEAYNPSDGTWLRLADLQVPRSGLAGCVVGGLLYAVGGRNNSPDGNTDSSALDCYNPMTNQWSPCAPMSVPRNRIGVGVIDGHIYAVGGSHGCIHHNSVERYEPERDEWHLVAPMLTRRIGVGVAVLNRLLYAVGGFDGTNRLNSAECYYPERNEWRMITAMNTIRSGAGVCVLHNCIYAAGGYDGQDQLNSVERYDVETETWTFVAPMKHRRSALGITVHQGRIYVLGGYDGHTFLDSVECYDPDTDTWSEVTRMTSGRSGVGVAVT

[3] = HPLC assay for H2O2-induced drug release; type: physicochemical
Summary of the method: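 A 10 mM DMSO stock of test compound was diluted to 50 μM final in PBS (10 mM, pH 7.4). H2O2 was added at graded levels (24 h incubation) or at 10 mM (time course), then vortexed. Incubation was at 37 °C in triplicate. Samples taken at intervals were injected directly onto C18 HPLC (70% methanol, 0.5 mL/min, DAD detection). Percent compound came from peak areas against a standard curve.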

[4] = Parallel artificial membrane permeability assay; type: physicochemical; conditions: PAMPA
Summary of the method: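 Effective permeability (Pe) at pH 7.4 was measured by double-sink PAMPA.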

RAW264.7 cells [5] = assay: Antioxidant capacity; type: cell-based, mouse; conditions: LPS (20 ng/mL) treated RAW 264.7 cells
Summary of the method: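 RAW264.7 cells were pretreated with LPS (20 ng/mL) for 8 h, then exposed to test compound for a further 16 h. SOD activity, GSH-Px activity, GSH/GSSG ratio and MPO activity were measured in the cells. Data are means ± SEM of 3 independent observations, with one-way ANOVA.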

[6] = Stability in simulated gastric fluid and simulated intestinal fluid; type: in vitro ADME; conditions: after 8 h, 37 °C, 20 μM
Summary of the method: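 Test compound (20 μM) was incubated separately in commercial artificial gastric and intestinal juices at 37 °C for various times, in three parallel runs. Proteins were precipitated with methanol, vortexed and centrifuged at 5000 rpm for 5 min. Supernatants were analysed by HPLC (C18, 70% methanol, 0.5 mL/min) from peak areas.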

Plasma stability = type: in vitro ADME, rat; conditions: 20 μM, 37 °C
Summary of the method: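 Test compound (20 μM) was incubated in plasma at 37 °C for various times, in three parallel runs. Proteins were precipitated with methanol, vortexed and centrifuged at 12,000 rpm for 5 min. Supernatants were analysed by HPLC from peak areas.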

HepG2-ARE-C8 cells = assay: Nrf2/ARE luciferase reporter assay; type: cell-based
pH stability in PBS = type: physicochemical; conditions: pH 4 to 10, 24 h, 37 °C, 20 μM
Summary of the method: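 PBS was adjusted to pH 4–10 with 0.1 M HCl or NaOH. Test compound (20 μM) was incubated at 37 °C for 24 h, in triplicate. Solutions were filtered and injected directly on HPLC three times. Percent remaining came from peak areas.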

[7] = Liver microsome stability; type: in vitro ADME, rat
Summary of the method: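 Rat (CD-1 male) liver microsomes from a 20 mg/mL stock were shaken in PBS at 37 °C for 10 min. Test compound was added from a 0.5 mM DMSO solution, with a 20 μM test level. After 5 min preincubation, the reaction was started with NADPH (6 mM stock). It was quenched with ice-cold acetonitrile at 0, 5, 15, 30 and 45 min. Samples were centrifuged at 5000 rpm for 15 min and supernatants analysed by LC-MS/MS. Ketanserin served as reference.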

[8] = In vivo pharmacokinetic assay; design: species or system SD rats; conditions: rat
RAW264.7 cells [9] = assay: Inflammatory factors; type: cell-based, mouse
Summary of the method: (§1)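 RAW264.7 cells were pretreated with LPS (20 ng/mL) for 8 h, then exposed to test compound for 16 h. Total RNA was extracted with TRIzol and reverse-transcribed, followed by real-time qRT-PCR. mRNA was normalised to β-actin and expressed as fold of control. Data are means ± SEM, n = 3 independent observations, one-way ANOVA.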

RAW264.7 cells [10] = assay: qRT-PCR and Western blot of Nrf2-ARE driven genes in LPS-treated cells; type: cell-based, mouse; conditions: 20 ng/mL LPS 8 h
Summary of the method: as §1

Structure (SMILES): C[C@@H]1C[C@H]2[C@@H]3CCC4=CC(=O)C=C[C@]4(C)[C@@]3(F)[C@@H](O)C[C@]2(C)[C@@]1(O)C(=O)CO [DXM, Dexamethasone, reference compound]
Anti-inflammation effect on serum pro-inflammatory cytokines ([1]; 10 mg/kg): diminished inflammatory response

Inhibition against Keap-Nrf2 interaction in the FP assay [2]: no inhibition | Production of compound 1 from the prodrug in the presence of H2O2 ([3]; H2O2 (10 mM), PBS pH 7.4, 37 °C, UPLC/HRMS): cannot be observed even after 12 h
Structure (SMILES): COc1ccc(S(=O)(=O)N(CC(=O)N2CCSC2=O)c2ccc(N(CC(=O)N3CCSC3=O)S(=O)(=O)c3ccc(OC)cc3)c3ccccc23)cc1 [pro1, N,N'-(naphthalene-1,4-diyl)bis(4-methoxy-N-(2-oxo-2-(2-oxothiazolidin-3-yl)ethyl)benzenesulfonamide)]

Inhibition against Keap-Nrf2 interaction in the FP assay [2]: no inhibition | Pe at pH 7.4 [4]: 6.35 10−6 cm/s | Remaining in simulated gastric fluid (SGF) [6]: more than 50% | Remaining in simulated intestinal fluid (SIF) [6]: more than 50% | Stability in rat plasma (Plasma stability): quite stable | Stability to hydrolysis in PBS (pH stability in PBS): relatively stable | Stability in co-incubation with rat liver microsomes [7]: quite stable | Prodrug released to parent compound 2 ([3]; 1 mM H2O2, incubating 24 h, PBS pH 7.4, 37 °C): approximately 60% | Time to complete release to the parent compound 2 ([3]; 10 mM H2O2, PBS pH 7.4, 37 °C): ≤ 3 h | Conversion to parent compound 2 determined by HPLC ([3]; 10 mM H2O2, within 3 h): > 98% | Cl_F ([8]; I.V. (2 mg/kg)): 18.5 ± 3.9 mL/min/kg | Vz_F ([8]; I.V. (2 mg/kg)): 6.44 ± 4.09 L/kg | Vz_F ([8]; P.O. (10 mg/kg)): 4.79 ± 2.17 L/kg | bioavailability ([8]; male, SD, plasma, oral): 68.1% | CL/F ([8]; male, SD, plasma, po, 10 mg/kg): 26.4 ± 1.14 mL/min/kg
Structure (SMILES): COc1ccc(S(=O)(=O)Nc2ccc(N(CC(=O)N3CCSC3=O)S(=O)(=O)c3ccc(OC)cc3)c3ccccc23)cc1 [pro2, 4-methoxy-N-(4-((4-methoxyphenyl)sulfonamido)naphthalen-1-yl)-N-(2-oxo-2-(2-oxothiazolidin-3-yl)ethyl)benzenesulfonamide]
Activities of SOD and GSH-Px (RAW264.7 cells [5]): significantly restored the activities | GSH/GSSG ratio and MPO activity (RAW264.7 cells [5]): restored the levels nearly back to normal | Relative ARE induction activity under normal conditions (HepG2-ARE-C8 cells; HepG2-ARE-C8 cells, no LPS): nearly inactive | Relative ARE induction activity under various concentrations of LPS (HepG2-ARE-C8 cells; LPS pretreatment 8 h, then compound 200 nM for 12 h): LPS concentration-dependent enhancement of Nrf2-ARE inducing activity | Anti-inflammation effect on serum pro-inflammatory cytokines ([1]; 10 mg/kg): comparable therapeutic effects with DXM | Anti-inflammation effect on serum pro-inflammatory cytokines ([1]; 40 mg/kg (high dose)): more potent effects | LPS-induced elevation of IL-1β and IL-6 protein (RAW264.7 cells [9]; LPS (20 ng/mL) 8 h, Western blot): almost completely suppressed the elevation | mRNA levels of IL-1β and IL-6 (RAW264.7 cells [9]; LPS (20 ng/mL) 8 h, qRT-PCR): significant suppression effects | Suppression of IL-1β, IL-6 and TNF-α production (RAW264.7 cells [9]; LPS (20 ng/mL), culture supernatants, ELISA): obvious superiority in the suppression | Transcription of Nrf2 targeted genes (HO-1, NQO1, GCLM mRNA) (RAW264.7 cells [10]; compound 500 nM, qRT-PCR): highly enhanced the transcription | Protein levels of Nrf2 and downstream antioxidant enzymes (RAW264.7 cells [10]; then compound 16 h, Western blot): remarkably accumulated Nrf2 protein and elevated downstream antioxidant enzymes

— publication PMC7231841 (Redox Biology, 2020)
